Assay results collected from several papers.
Protocols differ between the studies behind these lines.
Target: Serine/threonine-protein kinase D2 (PRKD2, Homo sapiens, UniProt Q9BZL6)
Residues used in one study (Q9BZL6 1-878): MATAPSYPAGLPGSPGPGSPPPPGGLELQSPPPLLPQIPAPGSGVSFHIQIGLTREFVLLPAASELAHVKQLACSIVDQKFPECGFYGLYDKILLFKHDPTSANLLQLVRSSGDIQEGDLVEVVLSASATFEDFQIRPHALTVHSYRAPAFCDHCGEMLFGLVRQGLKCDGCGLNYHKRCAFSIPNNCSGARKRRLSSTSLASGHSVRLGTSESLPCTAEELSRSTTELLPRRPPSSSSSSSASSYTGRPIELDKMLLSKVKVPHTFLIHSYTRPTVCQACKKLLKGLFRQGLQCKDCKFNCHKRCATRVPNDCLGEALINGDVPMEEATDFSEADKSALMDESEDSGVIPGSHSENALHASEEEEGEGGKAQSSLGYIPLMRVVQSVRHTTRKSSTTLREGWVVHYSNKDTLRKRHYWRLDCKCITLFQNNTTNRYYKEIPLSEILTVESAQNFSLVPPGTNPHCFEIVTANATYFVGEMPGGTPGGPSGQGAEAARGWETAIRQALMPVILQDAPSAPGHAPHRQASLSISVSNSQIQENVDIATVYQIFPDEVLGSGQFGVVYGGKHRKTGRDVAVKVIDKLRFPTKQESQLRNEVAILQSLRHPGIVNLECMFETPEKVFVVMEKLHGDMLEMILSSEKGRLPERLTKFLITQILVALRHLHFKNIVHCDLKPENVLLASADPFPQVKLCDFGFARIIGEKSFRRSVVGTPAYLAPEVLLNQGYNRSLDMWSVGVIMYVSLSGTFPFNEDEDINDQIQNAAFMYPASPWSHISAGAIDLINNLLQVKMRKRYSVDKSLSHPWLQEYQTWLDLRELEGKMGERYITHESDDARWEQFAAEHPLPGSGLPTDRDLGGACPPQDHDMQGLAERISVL

| SMILES | assay | conditions | endpoint | value |
| --- | --- | --- | --- | --- |
| CC(C)(C)c1cc(C=C(C#N)C#N)cc(Br)c1O | enzyme activity, inhibitor | 0.5 µM | remaining activity | 108% |
| Cc1nn(C)cc1-c1nc2c(N3CCN(Cc4ccc(Cl)cc4)CC3)c(Cl)cnc2[nH]1 | binding, competition with immobilised ligand | 1 µM | remaining binding | 100% |
| Cn1cc(-c2cc(F)cc(N3CCn4c(cc5c4CCCC5)C3=O)c2CO)cc(Nc2ccc(N3CCN(C4COC4)CC3)cn2)c1=O | enzyme activity, inhibitor | 0.1 µM | inhibition | 11% |
| Cn1cncc1[C@](O)(COc1ccc(C#N)cc1-c1ccc(OC(F)(F)F)cc1)c1ccc(C#N)cc1 | cell-free assay, competition with immobilised ligand | 1 µM | remaining binding | 84% |
| COc1cc(Nc2ncc(F)c(Nc3ccc4c(n3)NC(=O)C(C)(C)O4)n2)cc(OC)c1OC | binding | 10 µM | inhibition | 0% |
| Nc1ncc(-c2nc(N3CCOCC3)nc(N3CCOCC3)n2)c(C(F)F)n1 | binding, competition with immobilised ligand | 10 µM | remaining binding | 99% |
| COc1ncccc1-c1cnn2ccc(N3CCN(C(=O)OC(C)C)CC3)nc12 | binding, competition with immobilised ligand | 1 µM | remaining binding | 100% |
| Cn1cc(-c2cccc(N3CCc4c(sc5c4CC(C)(C)C5)C3=O)c2CO)cc(Nc2ccncn2)c1=O | enzyme activity, inhibitor | 1 µM | inhibition | 0% |
| O=c1[nH]c2ccccc2n1C1CCN(Cc2ccc(-c3[nH]c4cc5ncnc5cc4nc3-c3ccccc3)cc2)CC1 | cell-free assay | 0.5 µM | remaining signal | 109% |
